NR2E3 ag-1: inhibitors of NR2E3-RetCOR corepressor binding, primary screen, NR2E3 agonist project, biochemical, TR-FRET, GST-NR2E3, biotin-RetCOR; inhibition of corepressor binding, % at 4.78 µM; 1536-well; Photoreceptor-specific nuclear receptor (Homo sapiens), Q9Y5X4; actives 0.12% (n = 320,000);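 active means percent inhibition above the cutoff of mean plus 3 SD of all tested compounds, set per screening campaign, cut at about 20% in these data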
Target sequence (Q9Y5X4 whole entry, looked up): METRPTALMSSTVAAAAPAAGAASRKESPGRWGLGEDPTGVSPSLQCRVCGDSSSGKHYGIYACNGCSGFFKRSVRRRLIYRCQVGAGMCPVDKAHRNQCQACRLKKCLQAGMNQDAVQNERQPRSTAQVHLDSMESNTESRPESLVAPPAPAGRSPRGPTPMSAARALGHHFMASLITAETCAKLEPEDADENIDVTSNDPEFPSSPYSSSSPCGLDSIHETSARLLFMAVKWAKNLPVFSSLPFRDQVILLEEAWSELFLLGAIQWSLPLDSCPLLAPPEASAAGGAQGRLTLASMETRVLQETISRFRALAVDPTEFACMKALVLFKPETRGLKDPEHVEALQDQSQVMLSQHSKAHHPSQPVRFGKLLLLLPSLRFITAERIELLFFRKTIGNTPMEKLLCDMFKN
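Material: NR2E3–RetCOR corepressor complex / Amount: 1.35 nM GST-NR2E3 / Medium: Tris pH 7.5 / Compound: single nominal compound dose of 4.8 µM / Incubation: 5 h at 4 °C / Technique: TR-FRET, Eu(K)-anti-GST donor, streptavidin-D2 acceptor, ex 340, em 617/671 nm / Read-out basis: percent loss of FRET ratio relative to control wells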
Env fusion inh: inhibitors of HIV-1 Env-driven cell-cell fusion, primary screen, HeLa-JRFL effector, CEM21 target cells, luciferase. inhibition, % at 12.3 µM. actives 1.1% (n = 360,000). AID 651610, 2012;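 active means mean replicate inhibition score of at least 50 and every replicate individually at or above 50; inconclusive means only one of the two criteria met; inactive means mean below 50 and not all replicates reaching 50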
NR2E3 ag-2: NR2E3 agonists in two-hybrid cells, primary screen, cell-based, luminescence, CHO-S, Gal4-NCOR/VP16-NR2E3; Photoreceptor-specific nuclear receptor (Homo sapiens), Q9Y5X4; luciferase; inhibition of corepressor binding, % at 3.98 µM; actives 0.35% (n = 360,000); AID 602229, 2012;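 active means inhibition above the mean of all tested compounds plus 3 SD, cut at about 70% in these data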;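 further: higher means lower luciferase signal from less NR2E3 corepressor binding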
GAA850 FXN act: FXN promoter activators, primary screen, cell-based, luciferase luminescence, HEK293 lucGAA850; HEK293 lucGAA850 FXN promoter luciferase reporter, 24 h; percent of 10 µM SAHA response; activation, % at 6 µM; actives 0.56% (n = 360,000);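 active means activation above the average of all compounds screened plus 3 SD, cutoff fixed separately per campaign, cut at about 7.5% in these data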
V-ATPase pHluor: regulators of yeast V-ATPase proton pumping, primary screen, pHLuorin cytosolic pH fluorescence; S. cerevisiae; response, % at 10 µM; actives 0.37% (n = 350,000); AID 504577, 2011; in the data active means response mostly above about 7.3%, no sharp cut-off; inactive means mostly below about 5.4%; further: actives read high
GalR3 antagonist: GalR3 antagonists in HEK293 cells, primary screen, cell-based, fluorescence readout. HEK293 GalR3-CNG cAMP membrane potential fluorescence; galR3 body fused to GalR1 C-terminus. inhibition, % at 3 µM. actives 0.44% (n = 360,000). AID 651719, 2012;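 active means inhibition above the screen-wide average plus 3 SD, cut at about 13% in these data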;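 further: forskolin and galanin both at EC90 stimulate the cells; cAMP rise reported by CNG channel membrane potential dye signal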
Hits are given with their value; . = inactive; ? = inconclusive; / = no result given; [ ] = dose if it differs, or a comment. An excerpt weighted towards active compounds, which were near 2.2% of everything screened.

SMILES | NR2E3 ag-1 | Env fusion inh | NR2E3 ag-2 | GAA850 FXN act | V-ATPase pHluor | GalR3 antagonist
Cc1cccc(Nc2nc(N3CCCCC3)nc(N3CCCCC3)n2)c1 | . | / | . | . | . | .
O=C(C1=C(O)C(=O)N(Cc2ccco2)C1c1cccc(O)c1)c1ccco1 (stereo not drawn) | . | . | . | . | . | .
Cc1cc2ncn(S(=O)(=O)c3ccc(S(N)(=O)=O)cc3)c2cc1C | / | . | . | . | . | .
Cc1ccc(S(=O)(=O)N2CC(O)C2)cc1 | . | . | . | . | . | .
Cc1noc(C)c1NC(=O)N(C)C[C@@H]1Oc2ccc(NC(=O)C3CC3)cc2CC(=O)N([C@H](C)CO)C[C@@H]1C | / | . | / | / | / | /
CC(C)NC(=O)Nc1ccc2c(c1)C(=O)N([C@@H](C)CO)C[C@@H](C)[C@@H](CN(C)C(=O)CCC(F)(F)F)OCCCC[C@@H](C)O2 | / | 86[16.7 µM] | / | / | / | /
COc1cccc(C(=O)Oc2cc3c4c(c2)C(C)=CC(C)(C)N4C(=O)C3=O)c1 | . | / | . | . | . | 24
Cc1ccc(C)c(CNc2ccc(S(=O)(=O)N3CCCCC3)cc2)c1 | . | 76 | . | . | . | .
Cc1ccc(S(=O)(=O)Nc2ccc3c(c2)C(=O)N([C@@H](C)CO)C[C@@H](C)[C@@H](CN(C)C)OCCCC[C@@H](C)O3)cc1 | / | . | / | / | / | /
CCn1c2ccccc2c2cc(NC(=O)CSc3nnc(-c4ccc(OC)c(OC)c4)n3N)ccc21 | . | . | . | . | . | .
O=C(CCCN1CCN(c2ccccc2)CC1)c1ccc(F)cc1 | / | . | . | . | . | .
COc1ccccc1NC(=O)C(C)NC(c1ccccc1)c1ccccc1 (stereo not drawn) | . | 59 | . | . | . | .
COc1cc2cnc(-c3ccccc3)c(-c3ccc(C(F)(F)F)cc3)c2cc1OC | . | 84 | . | . | . | .
C[C@H](CO)N1C[C@H](C)[C@H](CN(C)S(=O)(=O)c2cn(C)cn2)Oc2ccc(NC(=O)c3ccncc3)cc2CC1=O | / | . | / | / | / | /
N#C[C@@H]1[C@H](c2ccc(-c3cccc(F)c3)cc2)[C@H](CO)N1C(=O)NC1CCCC1 | / | 65[16.7 µM] | / | / | / | /
O=C1c2ccccc2NC(c2ccc(-c3cccc([N+](=O)[O-])c3)o2)N1O (stereo not drawn) | . | 58 | . | . | . | .
O=C1CCCc2c1[nH]c1ccc(Cl)cc21 | . | 83 | . | . | . | .
O=C(Nc1ccccc1)N1CCCC(c2nc(-c3ccc(F)cc3)no2)C1 (stereo not drawn) | . | / | . | . | . | .
CCN(c1ccccc1)S(=O)(=O)c1ccc(C(=O)Nc2cccc(NC(C)=O)c2)cc1 | / | / | . | . | . | .
CCCN(CCC)C(=O)c1cc2c(=O)n3cccc(C)c3nc2s1 | . | 58 | . | . | . | .
CC1CCCN(S(=O)(=O)c2ccc(NC(=O)C3CC(=O)N(c4ccccc4)C3)cc2)C1 (stereo not drawn) | . | . | . | . | 14 | .
Cc1ccc2nc3sc(C(=O)N4CCOCC4)c(N)c3cc2c1 | . | 74 | . | . | . | .
CCOCCCNC(=O)c1cc2c(=O)n3cccc(C)c3nc2n1C | . | . | . | . | 16 | .
CCCCc1c(-c2ccccc2OC)ncn1Cc1ccc(OC)cc1 | / | 61 | / | / | / | .
COc1ccc(C(C)=O)cc1CC1(C)C(=O)Nc2ccc(-c3cccc(C(F)(F)F)c3)cc21 (stereo not drawn) | / | 79 | . | . | / | .
COc1cccc(C#Cc2ccc([C@H]3[C@@H](CO)N(C(=O)C4CCCC4)[C@H]3C#N)cc2)c1 | / | 69[16.7 µM] | / | / | / | /
C[C@@H]1CN([C@H](C)CO)S(=O)(=O)c2ccc(C#C[C@@H](C)O)cc2O[C@H]1CN(C)C(=O)Nc1ccccc1 | / | . | / | / | / | /
CCOC(=O)c1ccc2[nH]c3c(c2c1)CCCC3C(=O)OCC (stereo not drawn) | . | / | . | . | . | .
